We go through 38 variants from the RNAGym collection of RNA variant scans (doi:10.1126/science.aae0568).

The labels stand for the following.
B1: tRNA (parent)
chain: GUUCCGUUGGCGUAAUGGUAACGCGUCUCCCUCCUAAGGAGAAGACUGCGGGUUCGAGUCCCGUACGGAACG

Variants at the floor of the assay were thinned out. Some results are limits rather than exact numbers.

Variants of B1 are the subject of this data set. Kind of data set: yeast fitness relative to wild type (ratio to wild type); higher = fitter; tRNA-Arg(CCU), competitive growth, 37 C, YPD. The method, boiled down: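 Changes in genotype frequencies gave Darwinian fitness relative to wild type. Frequencies were read by 100-nucleotide paired-end sequencing of gene amplicons before and after pooled Saccharomyces cerevisiae strains, carrying tRNA-Arg(CCU) gene variants at the native locus, were competed in YPD at 37°C for 24 hours in six replicates. A genotype was kept only with ≥ 100 starting reads, and estimates < 0.5 were set to 0.5.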
On to GUUCCGUUGGUGUAAUGGUAACGCGUCUCCCUCCUAAGGAGAAGACUGCGGGUUCGAGUCCCGUCCGGAACG [C11U A65C], for which the yeast fitness amounted to 0.933. The result for GUUCCGUUGGUGUAAUGGUAACGCGUCUCCCUCCUAAGGAGAAGACUGCGGGUUCGAGUCCCGUUCGGAACG [C11U A65U] reads 0.923; that for GUUCCGUUGGUGUAAUGGUAACGCGUCUCCCUCCUAAGGAGCAGACUGCGGGUUCGAGUCCCGUGCGGAACG [C11U A42C A65G], 0.658. Consider GUUCCGUUGGUGUAAUGGUAACGCGUCUCCCUCCUAAGGAGAAGUCUGCGGGUUCGCAUCCCGUACGGAACG [C11U A45U A57C G58A], for which the yeast fitness is 0.61. For GUUCCGUUGGUGUAAUGGUAACGCGUCUCCCUCCUAAGGAGCAGACUACGGGUUCGAGUCCCGUACGGAACG [C11U A42C G48A] the value was 0.566; for GUUCCGUUGGUGUAAUGGUAACGCGUCUCCCUCCUAAGGAGCAGACCGCGGGUUCGAGUCCCGUACGGAACG [C11U A42C U47C], 0.764; for GUUCCGUUGGUGUAAUGGUAACGCGUCUCCCUCCUAAGGAGAAGACUGCGGGUUCGCGUCCCAUACGGAACG [C11U A57C G63A], not above 0.5. For GUUCCGUUGGUGUAAUGGUAACGCGUCUCCCUCCUAAGGAGACGACUGCGGGUUCGAGUCCUGUACGGAACG [C11U A43C C62U] the value was 0.692; for GUUCCGUUGGUGUAAUGGUAACGCGUCUCCCUCCUAAGGAGGAGACUGAGGGUUCGCGUCCCGUACGGAACG [C11U A42G C49A A57C], 0.51.

With GUUCCGUUGGUGUAAUGGUAACGCGUCUCCCUCCUAAGGAGAAGACUGCGGGUUCGGGUCCCGUACGGAACG [C11U A57G], the yeast fitness is 0.816. Regarding GUUCCGUUGGUGUAAUGGUAACGCGUCUCCCUCCUAAGGAGAAGACUGCGGGUUCGCGUCCCGUACGGAACG [C11U A57C], the yeast fitness is 0.622.

With GUUCCGUUGGUGUAAUGGUAACGCGUCUCCCUCCUAAGGAGAAGUCUGCGGGUUCGAGUCCCGUACGGACCG [C11U A45U A70C], the yeast fitness amounted to 1.06.

GUUCCGUUGGUGUAAUGGUAACGCGUCUCCCUCCUAAGGAGAAGACUGCGGGUUCGAGUCCCGUACGGUACG [C11U A69U]: the yeast fitness turned out to be 0.949. For GUUCCGUUGGUGUAAUGGUAACGCGUCUCCCUCCUAAGGAGAUGACUGCGGGUUCGAGUCCAGUACGGAACG [C11U A43U C62A] the value was 0.605; for GUUCCGUUGGUGUAAUGGUAACGCGUCUCCCUCCUAAGGAGAAGACUGCGGGUUCGGGUCCCGUACGGUACG [C11U A57G A69U], 0.718. For GUUCCGUUGGUGUAAUGGUAACGCGUCUCCCUCCUAAGGAGAAGACUGCGGGUUCGAGUCCCGUACGGCUCG [C11U A69C A70U] the value was 0.814; for GUUCCGUUGGUGUAAUGGUAACGCGUCUCCCUCCUAAGGAGACGACUCCGGGUUCGAGUCCCGCACGGAACG [C11U A43C G48C U64C], not above 0.5. With GUUCCGUUGGUGUAAUGGUAACGCGUCUCCCUCCUAAGGGGAAGACUGCGGGUUCGAGUCCCGUCCGGAACG [C11U A40G A65C], the yeast fitness is 0.594. The result for GUUCCGUUGGUGUAAUGGUAACGCGUCUCCCUCCUAAGGAGGAGAGUGCGGGUUCCAGUCCCGUCCGGAACG [C11U A42G C46G G56C A65C] reads not above 0.5; that for GUUCCGUUGGUGUAAUGGUAACGCGUCUCCCUCCUAAGGAGAAGGCUGCGGGUUCGAGUCCCGUACGGAACG [C11U A45G], 0.96. For GUUCCGUUGGUGUAAUGGUAACGCGUCUCCCUCCUAAGGAGAAGUCUGGGGGUUCGAGUCCCGUUCGGAACG [C11U A45U C49G A65U] the value was not above 0.5; for GUUCCGUUGGUGUAAUGGUAACGCGUCUCCCUCCUAAGGUGAAGAUUGCGGGUUCGAGUGCCGUACGGAACG [C11U A40U C46U C60G], 0.589. The result for GUUCCGUUGGUGUAAUGGUAACGCGUCUCCCUCCUAAGGAGAAGACUGCGGGUUCGGGUCUCGUACGGAACG [C11U A57G C61U] reads not above 0.5; that for GUUCCGUUGGUGUAAUGGUAACGCGUCUCCCUCCUAAGGAGAAGACUGCGGGUUCGGGUCACGUACGGAACG [C11U A57G C61A], not above 0.5; that for GUUCCGUUGGUGUAAUGGUAACGCGUCUCCCUCCUAAGGAGAAGGCUGCGGGUUCGAGACCCGUACGGAACG [C11U A45G U59A], 0.526. GUUCCGUUGGUGUAAUGGUAACGCGUCUCCCUCCUAAGGAGAAGACUGCGGGUUCGAGUCCCGUGCGGAUCG [C11U A65G A70U]: the yeast fitness is 0.606. The result for GUUCCGUUGGUGUAAUGGUAACGCGUCUCCCUCCUAAGGUGAAGACUGCGGGUUCGAGUCCCGUACGGAACG [C11U A40U] reads 0.787; that for GUUCCGUUGGUGUAAUGGUAACGCGUCUCCCUCCUAAGGCGAAGACUGCGGGUUCGAGUCCCGUACGGAACG [C11U A40C], 0.755; that for GUUCCGUUGGUGUAAUGGUAACGCGUCUCCCUCCUAAGGAGACAACUGCGGGUUCGAGUCCCGUACGGAACG [C11U A43C G44A], 0.741. As to GUUCCGUUGGUGUAAUGGUAACGCGUCUCCCUCCUAAGGAGUGGACUGCGGGUUCGAGUCACGUACGGAACG [C11U A42U A43G C61A], the yeast fitness is not above 0.5. For GUUCCGUUGGUGUAAUGGUAACGCGUCUCCCUCCUAAGGAGAAGUCUGCGGGCUCGAGUCCCGUACGGAACG [C11U A45U U53C] the value was 0.66; for GUUCCGUUGGUGUAAUGGUAACGCGUCUCCCUCCUAAGGAGAAGUCUGCGGGUGCGAGUCCCGUACGGAACG [C11U A45U U54G], not above 0.5. For GUUCCGUUGGUGUAAUGGUAACGCGUCUCCCUCCUAAGGAGAUGCCUGCGGGUUCGAGUCCCGUACCGAACG [C11U A43U A45C G67C] the value was not above 0.5; for GUUCCGUUGGUGUAAUGGUAACGCGUCUCCCUCCUAAGGUGAAGACUGCGGGUUCGAGUCCCGUACGGCACG [C11U A40U A69C], 0.646.

As for GUUCCGUUGGUGUAAUGGUAACGCGUCUCCCUCCUAAGGAGAAGACUGCGGGUUCGCGUUCCGUACCGAACG [C11U A57C C60U G67C], the yeast fitness is 0.589. For GUUCCGUUGGUGUAAUGGUAACGCGUCUCCCUCCUAAGGUGAAGAUUGCGGGUUCGAGUCCCCUACGGAACG [C11U A40U C46U G63C] the value was not above 0.5.

For GUUCCGUUGGUGUAAUGGUAACGCGUCUCCCUCCUAAGGAGAAGUCUGCGGGUUCGAGUCCCGUCCGGAACG [C11U A45U A65C], the yeast fitness came to 0.733. As to GUUCCGUUGGUGUAAUGGUAACGCGUCUCCCUCCUAAGGAGGAGACUGCGGGUUCGAGUGCCGUACGGAACG [C11U A42G C60G], the yeast fitness is not above 0.5.
